Measurements as given in ChEMBL document CHEMBL1134951, “Substituted uracil derivatives as potent inhibitors of poly(ADP-ribose)polymerase-1 (PARP-1)” (Bioorg Med Chem Lett, 2002).
≈ marks a conversion by molar mass, not a printed value. Where “and” joins values, the source holds several entries; their conditions need not be identical. Identical values can stand only once.

Assays:
[1] = biological target: T1, Poly [ADP-ribose] polymerase 1 (Homo sapiens, UniProt P09874); assay: Inhibitory activity against human recombinant PARP-1
[2] = Clearance was determined by administering the compound intravenously at a dose of 1 mg/kg in male wistar rat; assay type: ADME, organism-based; design: dose 1 mg/kg, route intravenous; details: in vivo, iv
Rattus norvegicus = assay: Volume at steady state distribution by administering the compound intravenously at a dose of 1 mg/kg in male wistar rat was determined; assay type: ADME, organism-based; design: dose 1 mg/kg, route intravenous; details: in vivo, iv
[3] = Half life was determined by administering the compound intravenously at a dose of 1 mg/kg in male wistar rat; assay type: ADME, organism-based; design: dose 1 mg/kg, route intravenous; details: in vivo, iv
[4] = Area under the curve was determined by administering the compound at a dose of 1 mg/kg intravenously in male wistar rat; assay type: ADME, organism-based; design: dose 1 mg/kg, route intravenous; details: in vivo, iv
[5] = Solubility in phosphate buffered saline (1% DMSO) at pH 6.5 (24 hr equilibration); assay type: physicochemical; details: buffer
[6] = biological target: T1, Poly [ADP-ribose] polymerase 1; assay: Concentration required to inhibit human recombinant Poly (ADP-ribose) polymerase 1 was determined using dose-response inhibition
Procedure, shortened: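 Purified recombinant human PARP-1 from a baculovirus (Bac-To-Bac) expression system. It ran 10 min at rt and was stopped with ice-cold 10% TCA. Precipitate was filtered, washed with ethanol and dried, then counted by scintillation. Read-out: IC50.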

T1 sequence (P09874 whole entry): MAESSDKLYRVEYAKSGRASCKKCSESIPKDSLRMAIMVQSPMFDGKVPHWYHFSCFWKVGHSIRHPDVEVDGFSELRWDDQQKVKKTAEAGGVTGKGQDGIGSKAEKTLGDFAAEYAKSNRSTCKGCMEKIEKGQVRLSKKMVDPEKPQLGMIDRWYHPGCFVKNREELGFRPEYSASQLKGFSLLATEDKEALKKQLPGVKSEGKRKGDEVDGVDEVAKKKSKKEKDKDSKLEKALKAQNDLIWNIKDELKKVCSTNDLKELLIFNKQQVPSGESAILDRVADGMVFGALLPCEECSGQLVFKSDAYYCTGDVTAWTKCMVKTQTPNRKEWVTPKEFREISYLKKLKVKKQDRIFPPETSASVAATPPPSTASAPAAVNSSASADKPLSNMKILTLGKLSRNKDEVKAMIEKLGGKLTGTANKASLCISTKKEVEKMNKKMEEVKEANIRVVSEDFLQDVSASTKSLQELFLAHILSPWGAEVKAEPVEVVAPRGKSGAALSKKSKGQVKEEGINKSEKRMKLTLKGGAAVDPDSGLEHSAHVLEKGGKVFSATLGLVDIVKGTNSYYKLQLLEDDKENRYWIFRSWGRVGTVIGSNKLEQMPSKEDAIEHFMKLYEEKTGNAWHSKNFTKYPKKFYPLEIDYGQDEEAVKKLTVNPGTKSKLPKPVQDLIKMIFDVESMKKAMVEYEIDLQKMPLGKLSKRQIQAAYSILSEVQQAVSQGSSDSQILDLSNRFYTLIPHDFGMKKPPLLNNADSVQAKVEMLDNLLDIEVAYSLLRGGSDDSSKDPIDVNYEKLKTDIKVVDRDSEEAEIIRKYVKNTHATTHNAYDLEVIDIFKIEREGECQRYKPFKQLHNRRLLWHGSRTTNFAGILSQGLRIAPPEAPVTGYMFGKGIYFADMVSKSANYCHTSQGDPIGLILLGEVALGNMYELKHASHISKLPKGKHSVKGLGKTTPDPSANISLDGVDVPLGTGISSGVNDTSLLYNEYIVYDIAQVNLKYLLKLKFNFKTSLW

Row | SMILES | IC50 [1] | other results
1 | O=C(CCn1c2c(c(=O)[nH]c1=O)CSCC2)NCC(=O)N1CCN(c2ncncn2)CC1 | 50 nM | –
2 | O=C(CCn1c2c(c(=O)[nH]c1=O)CSCC2)NCC(=O)c1ccc(N2CCCC2)cc1 | 12 nM | –
3 | O=C(CCn1c2c(c(=O)[nH]c1=O)CSCC2)NCC(=O)N1CCN(c2cc(C(F)(F)F)ccn2)CC1 | 20 nM | clearance [2]: 36.8 mL/min/kg; Vss (Rattus norvegicus): 0.42 L/kg; half-life [3]: 18 min; AUC [4]: 450 ng·h/mL
4 | O=C(CCn1c2c(c(=O)[nH]c1=O)CSCC2)NCC(=O)c1ccc(-c2cccnc2)cc1 | 12 nM | –
5 | O=C(CCn1c2c(c(=O)[nH]c1=O)CSCC2)NCC(=O)c1ccc(OC(F)F)cc1 | 30 nM | –
6 | O=C(CCn1c2c(c(=O)[nH]c1=O)CSCC2)NCC(=O)N1CCN(c2ccccn2)CC1 | 35 nM | clearance [2]: 51.8 mL/min/kg; Vss (Rattus norvegicus): 1.19 L/kg; half-life [3]: 72 min; AUC [4]: 320 ng·h/mL
7 | O=C(CCn1c2c(c(=O)[nH]c1=O)CSCC2)NCC(=O)N1CCN(c2cccnn2)CC1 | 20 nM | –
8 | O=C(CCn1c2c(c(=O)[nH]c1=O)COCC2)NCC(=O)N1CCN(c2ncccn2)CC1 | 800 nM | –
9 | O=C(CCn1c2c(c(=O)[nH]c1=O)CSCC2)NCC(=O)N1CCN(c2ccccc2)CC1 | – | clearance [2]: 72.2 mL/min/kg; Solubility [5]: 330 µg/mL (≈ 721 µM); Vss (Rattus norvegicus): 1.39 L/kg; half-life [3]: 24 min; AUC [4]: 230 ng·h/mL; IC50 [6]: 30 nM
10 | COc1ccc(C(=O)CNC(=O)CCn2c3c(c(=O)[nH]c2=O)CSCC3)cc1 | 25 nM | –
11 | O=C(CCn1c2c(c(=O)[nH]c1=O)CSCC2)NCC(=O)c1cccc(Br)c1 | 70 nM | –
12 | CN(CC(=O)c1ccc2ccccc2c1)C(=O)CCn1c2c(c(=O)[nH]c1=O)CCCC2 | 400 nM | –
13 | O=C(CCn1c2c(c(=O)[nH]c1=O)CSCC2)NCC(=O)N1CCN(c2ccncc2)CC1 | 40 nM | –
14 | O=C(CCn1c2c(c(=O)[nH]c1=O)CSCC2)NCC(=O)N1CCN(c2ncccc2C(F)(F)F)CC1 | 40 nM | clearance [2]: 71.7 mL/min/kg; AUC [4]: 230 ng·h/mL
15 | O=C(CCn1c2c(c(=O)[nH]c1=O)CCCC2)NCC(=O)N1CCN(c2ncccn2)CC1 | 90 nM | –
16 | O=C(CCn1c2c(c(=O)[nH]c1=O)CSCC2)NCC(=O)c1ccc(Cl)cc1 | 60 nM | –
17 | O=C(CCn1c2c(c(=O)[nH]c1=O)CCCCC2)NCC(=O)N1CCN(c2ncccn2)CC1 | 900 nM | –
18 | O=C(Cn1c2c(c(=O)[nH]c1=O)CSCC2)NCC(=O)N1CCN(c2ncccn2)CC1 | 150 nM | –
19 | CC(CC(=O)NCC(=O)c1ccc2ccccc2c1)n1c2c(c(=O)[nH]c1=O)CCCC2 (stereo not given) | > 5000 nM | –
20 | O=C(Cn1c2c(c(=O)[nH]c1=O)CSCC2)NCCC(=O)N1CCN(c2ncccn2)CC1 | 60 nM | –
21 | O=C(CCn1c2c(c(=O)[nH]c1=O)CSCC2)NCC(=O)c1ccc(Br)cc1 | 15 nM | –

Row | SMILES | IC50 [1] | other results
22 | O=C(CCn1c2c(c(=O)[nH]c1=O)CCCC2)NCC(=O)c1ccccc1 | 450 nM | –
23 | O=C(CCn1c2c(c(=O)[nH]c1=O)CC=CCC2)NCC(=O)N1CCN(c2ncccn2)CC1 | 900 nM | –
24 | COc1ccc(-c2ccc(C(=O)CNC(=O)CCn3c4c(c(=O)[nH]c3=O)CSCC4)cc2)cc1 | 15 nM | –
25 | COc1ccc(C(=O)CNC(=O)CCn2c3c(c(=O)[nH]c2=O)CCCC3)cc1 | 300 nM | –
26 | O=C(CCn1c2c(c(=O)[nH]c1=O)CSCC2)NCC(=O)c1ccc(-c2ccncc2)cc1 | 15 nM | –
27 | O=C(CCn1c2c(c(=O)[nH]c1=O)CCCC2)NCC(=O)N1CCN(c2ccccc2)CC1 | 200 nM | –
28 | O=C(CCn1c2c(c(=O)[nH]c1=O)CSCC2)NCC(=O)N1CCN(c2ncccn2)CC1 | – | clearance [2]: 33.5 mL/min/kg; Vss (Rattus norvegicus): 0.31 L/kg; half-life [3]: 12 min; AUC [4]: 520 ng·h/mL
29 | O=C(CCCCCn1c2c(c(=O)[nH]c1=O)CSCC2)NCC(=O)N1CCN(c2ncccn2)CC1 | 250 nM | –
30 | Nc1cccnc1N1CCN(C(=O)CNC(=O)CCn2c3c(c(=O)[nH]c2=O)CSCC3)CC1 | 70 nM | –
31 | C=CCCc1c(CC=C)c(=O)[nH]c(=O)n1CCC(=O)NCC(=O)N1CCN(c2ncccn2)CC1 | > 5000 nM | –
32 | O=C(CCn1c2c(c(=O)[nH]c1=O)CSCC2)NCC(=O)c1ccc(-c2ccccc2)cc1 | 20 nM | –
33 | O=C(CCn1c2c(c(=O)[nH]c1=O)CCCC2)NCC(=O)c1ccc2ccccc2c1 | – | clearance [2]: 28.3 mL/min/kg; Vss (Rattus norvegicus): 0.5 L/kg; half-life [3]: 42 min; AUC [4]: 600 ng·h/mL
34 | O=C(CCn1c2c(c(=O)[nH]c1=O)CSCC2)NCC(=O)c1ccc(Oc2ccccc2)cc1 | 30 nM | –
35 | COc1ccc(N2CCN(C(=O)CNC(=O)CCn3c4c(c(=O)[nH]c3=O)CSCC4)CC2)cc1 | 20 nM and 25 nM | clearance [2]: > 75 mL/min/kg; Vss (Rattus norvegicus): 1.01 L/kg; half-life [3]: 12 min; AUC [4]: 160 ng·h/mL
36 | O=C(CCn1c2c(c(=O)[nH]c1=O)CSCC2)NCC(=O)c1cccc(-c2ccccc2)c1 | 70 nM | –
37 | O=C(CCn1c2c(c(=O)[nH]c1=O)CSCC2)NCC(=O)c1ccc(OC(=O)c2ccccc2)cc1 | 30 nM | –
38 | Nc1cccc(-c2ccc(C(=O)CNC(=O)CCn3c4c(c(=O)[nH]c3=O)CSCC4)cc2)c1 | 20 nM | –
39 | O=C(CCn1c2c(c(=O)[nH]c1=O)CSCC2)NCC(=O)c1ccc(-c2cncnc2)cc1 | 25 nM | –
40 | O=C(CCn1c2c(c(=O)[nH]c1=O)CSCC2)NCC(=O)c1ccc(-c2cccnn2)cc1 | 25 nM | clearance [2]: 27.3 mL/min/kg; Vss (Rattus norvegicus): 0.27 L/kg; half-life [3]: 18 min; AUC [4]: 610 ng·h/mL
41 | O=C(CCn1c2c(c(=O)[nH]c1=O)CCCC2)NCC(=O)c1ccc(Br)cc1 | 80 nM | –
